Results reported in ChEMBL document CHEMBL1136055, “3-Heteroaryl-2-pyridones: benzodiazepine site ligands with functional delectivity for alpha 2/alpha 3-subtypes of human GABA(A) receptor-ion channels” (J Med Chem, 2002).

Tests used:
[1] = molecular target: GABA-A receptor; alpha-1/beta-3/gamma-2 (Homo sapiens) (UniProt P14867+P18507+P28472); assay: Modulatory effect on coapplication with GABA at human Gamma-aminobutyric acid A receptor alpha-1-beta-3-gamma-2 in Xenopus oocyte.
In short: (§1)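 Two-electrode voltage clamp of Xenopus oocytes transiently expressing human α1, α2 or α3 β3γ2S receptors. Test compound is co-applied with GABA at its EC20 (GABA range 4-30 µM). Result is the % change in GABA current, mean (SEM), n = 3-7, at the stated test compound concentration (µM).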

[2] = molecular target: T1, GABA-A receptor; alpha-2/beta-3/gamma-2 (Homo sapiens, UniProt P18507+P28472+P47869); assay: Displacement of [3H]Ro-151788 from human Gamma-aminobutyric acid A receptor alpha-2-beta-3-gamma-2 stably expressed in L(tk-) cells; format: cell-based
T1 sequence (P18507 whole entry): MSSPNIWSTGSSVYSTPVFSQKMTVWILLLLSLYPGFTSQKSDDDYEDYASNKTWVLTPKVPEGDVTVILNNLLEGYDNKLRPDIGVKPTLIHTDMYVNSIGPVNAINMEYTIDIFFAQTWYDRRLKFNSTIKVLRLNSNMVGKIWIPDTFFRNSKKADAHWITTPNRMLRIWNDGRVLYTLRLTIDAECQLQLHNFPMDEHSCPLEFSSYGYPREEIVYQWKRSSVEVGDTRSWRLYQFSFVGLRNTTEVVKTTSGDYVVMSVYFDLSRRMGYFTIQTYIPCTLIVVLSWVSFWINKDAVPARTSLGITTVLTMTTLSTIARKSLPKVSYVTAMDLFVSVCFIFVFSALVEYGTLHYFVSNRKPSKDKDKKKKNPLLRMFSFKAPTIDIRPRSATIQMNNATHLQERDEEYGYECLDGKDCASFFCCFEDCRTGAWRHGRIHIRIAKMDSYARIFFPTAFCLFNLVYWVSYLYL
T1 sequence (P28472 whole entry): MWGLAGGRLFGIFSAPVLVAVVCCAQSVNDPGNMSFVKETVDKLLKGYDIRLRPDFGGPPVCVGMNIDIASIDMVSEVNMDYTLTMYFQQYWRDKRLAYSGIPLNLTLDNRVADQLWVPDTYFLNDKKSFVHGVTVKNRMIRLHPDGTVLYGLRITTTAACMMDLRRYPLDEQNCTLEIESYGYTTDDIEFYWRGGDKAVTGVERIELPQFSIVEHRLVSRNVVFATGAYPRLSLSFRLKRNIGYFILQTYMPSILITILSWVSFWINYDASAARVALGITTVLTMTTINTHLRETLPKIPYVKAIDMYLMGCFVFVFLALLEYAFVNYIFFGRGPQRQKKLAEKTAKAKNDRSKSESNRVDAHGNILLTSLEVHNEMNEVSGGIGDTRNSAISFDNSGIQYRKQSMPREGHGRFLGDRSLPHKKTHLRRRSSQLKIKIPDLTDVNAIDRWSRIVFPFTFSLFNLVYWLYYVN
T1 sequence (P47869 whole entry): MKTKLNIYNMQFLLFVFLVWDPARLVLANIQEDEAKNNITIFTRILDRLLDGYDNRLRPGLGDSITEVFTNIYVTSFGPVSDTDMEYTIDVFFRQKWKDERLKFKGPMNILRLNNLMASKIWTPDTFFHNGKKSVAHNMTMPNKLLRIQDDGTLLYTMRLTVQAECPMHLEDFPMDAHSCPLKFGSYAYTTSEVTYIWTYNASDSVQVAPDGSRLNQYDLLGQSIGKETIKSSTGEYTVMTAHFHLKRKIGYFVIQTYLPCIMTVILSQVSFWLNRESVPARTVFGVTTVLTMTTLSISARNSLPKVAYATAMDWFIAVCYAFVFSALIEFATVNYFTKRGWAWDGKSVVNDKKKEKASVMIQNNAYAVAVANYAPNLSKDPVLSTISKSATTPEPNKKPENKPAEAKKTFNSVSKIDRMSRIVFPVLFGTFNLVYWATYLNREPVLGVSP
In short: (§2)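 Competition binding against [3H]Ro15-1788 on cloned human α1/α2/α3/α5 β3γ2S receptors stably expressed in L(tk-) cells. Six to eight test concentrations spaced in half-log steps. Ki given as mean (SEM), n = 3-5, reported to two significant figures.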

[3] = molecular target: T2, GABA-A receptor; alpha-1/beta-3/gamma-2 (Homo sapiens, UniProt P14867+P18507+P28472); assay: Inhibition of [3H]Ro-151788 binding to human GABA A receptor (alpha-1-beta-3-gamma-2) stably expressed in L(tk-) cells.; format: cell-based
T2 sequence (P14867 whole entry): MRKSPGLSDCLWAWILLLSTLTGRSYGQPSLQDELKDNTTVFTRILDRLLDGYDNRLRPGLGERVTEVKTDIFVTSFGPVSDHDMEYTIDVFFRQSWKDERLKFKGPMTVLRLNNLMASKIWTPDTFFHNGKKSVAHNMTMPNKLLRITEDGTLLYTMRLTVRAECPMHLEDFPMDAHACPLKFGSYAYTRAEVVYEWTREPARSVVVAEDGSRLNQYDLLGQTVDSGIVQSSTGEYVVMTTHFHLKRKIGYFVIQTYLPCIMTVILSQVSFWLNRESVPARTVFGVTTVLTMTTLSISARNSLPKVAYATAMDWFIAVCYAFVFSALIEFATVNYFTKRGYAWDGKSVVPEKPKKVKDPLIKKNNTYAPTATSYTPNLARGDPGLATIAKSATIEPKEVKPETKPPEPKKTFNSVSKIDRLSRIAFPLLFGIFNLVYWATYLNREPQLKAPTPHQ
T2 sequence (P18507 whole entry): T1 sequence (P18507 whole entry)
T2 sequence (P28472 whole entry): T1 sequence (P28472 whole entry)

[4] = molecular target: T3, GABA-A receptor; alpha-3/beta-3/gamma-2 (Homo sapiens, UniProt P18507+P28472+P34903); assay: Binding affinity by displacement of [3H]Ro-151788 from recombinant human gamma-aminobutyric-acid A receptor alpha3,beta3,gamma2 stably expressed in L cells; format: cell-based; in short: as §2
T3 sequence (P18507 whole entry): T1 sequence (P18507 whole entry)
T3 sequence (P28472 whole entry): T1 sequence (P28472 whole entry)
T3 sequence (P34903 whole entry): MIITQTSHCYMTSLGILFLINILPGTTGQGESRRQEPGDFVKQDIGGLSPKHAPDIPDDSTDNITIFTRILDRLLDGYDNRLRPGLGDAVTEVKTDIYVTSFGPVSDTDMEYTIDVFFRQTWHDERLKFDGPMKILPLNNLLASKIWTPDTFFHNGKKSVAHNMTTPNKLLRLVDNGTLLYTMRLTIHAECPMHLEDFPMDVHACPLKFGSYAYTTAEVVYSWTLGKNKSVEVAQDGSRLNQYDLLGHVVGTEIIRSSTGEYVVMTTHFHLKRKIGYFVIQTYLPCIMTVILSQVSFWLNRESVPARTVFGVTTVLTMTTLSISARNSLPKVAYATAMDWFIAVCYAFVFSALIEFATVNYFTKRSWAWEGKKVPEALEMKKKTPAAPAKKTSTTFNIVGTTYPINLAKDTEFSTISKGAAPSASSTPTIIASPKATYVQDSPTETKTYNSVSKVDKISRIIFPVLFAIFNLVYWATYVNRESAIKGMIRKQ

[5] = molecular target: GABA-A receptor; alpha-3/beta-3/gamma-2 (Homo sapiens) (UniProt P18507+P28472+P34903); assay: Modulatory effect on coapplication with GABA at human Gamma-aminobutyric acid A receptor alpha-3-beta-3-gamma-2 in Xenopus oocytes.; format: cell-based; conditions: Oocyte; in short: as §1

SMILES	percent modulation of GABA EC20 response [1]	Ki [2]	Ki [3]	Ki [4]	percent modulation of GABA EC20 response [5]
COc1ccc(-c2cc(-c3nc(C)cs3)c(=O)n(C)c2-c2ccncc2)cc1	7%	8.6 nM	17 nM	3.4 nM	43%
COc1ccc(-c2cc(-c3nc(C)cs3)c(=O)n(C)c2-c2ccnnc2)cc1	7%	6.6 nM	17 nM	4.1 nM	34%
